From ChEMBL document CHEMBL3797120, “Identification of 1,2,3-triazole derivatives that protect pancreatic β cells against endoplasmic reticulum stress-mediated dysfunction and death through the inhibition of C/EBP-homologous protein expression” (Bioorg Med Chem, 2016) come the findings set out here.

Calls of active or inactive are those of the source. No cut-off for these calls is given here.

Series [1] is described as follows: Effect on basal CHOP mRNA expression in rat INS-1 cells at 10 uM after 2 to 8 hrs by qRT-PCR method. The series is classed as ADME, cell-based. The note with it: ins1, 10 µM. The essentials: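 INS-1 cells seeded at 4 × 10⁵/well and exposed to DMSO or 10 μM compound without Tm for the indicated times. Total RNA (2 μg) was reverse transcribed. CHOP mRNA was measured by qRT-PCR with rat primers, normalized to rat cyclophilin A, and expressed as fold change.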

Series [2] in a line: Inhibition of endoplasmic reticulum stress-mediated upregulation of CHOP protein expression in tunicamycin-treated rat INS-1 cells at 20 uM after 2 to 8 hrs by Western blot method. The series is classed as functional, cell-based. The settings on record: INS1. In short, it runs like this: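 INS-1 cells seeded at 8 × 10⁵ per 60-mm dish and treated with Tm and 20 μM compound or DMSO. Lysates (20 μg protein) were run on 7% SDS-PAGE and blotted with anti-CHOP (1:1000). α-Tubulin served as loading control.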

Series [3] can be described thus: Inhibition of endoplasmic reticulum stress-mediated upregulation of CHOP mRNA expression in tunicamycin-treated rat INS-1 cells at 10 uM by qRT-PCR method. The settings on record: INS1, TDE = time-dependent effect. The series is classed as functional, cell-based. In short, it runs like this: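 INS-1 cells seeded at 4 × 10⁵/well and treated with Tm 0.1 μg/ml plus compound, either for 8 h at indicated concentrations or for indicated times at 10 μM. CHOP mRNA was measured by qRT-PCR with rat primers, normalized to rat cyclophilin A, and reported as fold change.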
Background: Real-time PCR tracks product formation cycle by cycle.

Series [4] has as its target DNA damage-inducible transcript 3 protein (Rattus norvegicus) (UniProt Q62857). In words: Inhibition of endoplasmic reticulum stress-induced CHOP activity in rat INS-1 cells assessed as decrease in brefeldin A-induced cell death by measuring cell viability at 5 to 20 uM after 72 hrs by CellTiter-Glo assay. In kind it is cell-based. The note with it: INS1. In short, it runs like this:
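INS-1 cells treated 72 h with or without brefeldin A 0.2 μg/ml in the presence of DMSO or compound at indicated concentrations. Viability measured by CellTiter-Glo. Means ± SD of quadruplicates.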
In general terms: ATP-based viability assays read luminescence as a measure of living cells.

Series [5] shares this target. In words: Inhibition of endoplasmic reticulum stress-induced CHOP activity in rat INS-1 cells assessed as decrease in sodium palmitate-induced cell death by measuring cell viability at 2.5 to 20 uM after 72 hrs by CellTiter-Glo assay. The settings on record: INS1. In kind it is cell-based. In short, it runs like this: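 INS-1 cells switched to DMEM/1% FBS/1% BSA and stressed with sodium palmitate (from 5 mM stock in 5% BSA; final 0.2 mM). Treated 72 h with DMSO or compound. Viability measured by CellTiter-Glo. Means ± SD of quadruplicates.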

Series [6] shares this target. In words: Inhibition of endoplasmic reticulum stress-induced CHOP activity in rat INS-1 cells assessed as suppression of tunicamycin-induced PARP cleavage at 20 uM after 2 to 24 hrs by Western blot method. The series is classed as cell-based. The settings on record: INS1. In short, it runs like this: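 INS-1 cells seeded at 8 × 10⁵ per 60-mm dish and treated with or without compound, with or without Tm, for the indicated times. Lysates (20 μg protein) were run on 7% SDS-PAGE and blotted with anti-caspase-3 and anti-PARP (1:1000) to detect cleavage. α-Tubulin served as loading control.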

DNA damage-inducible transcript 3 protein (Rattus norvegicus), sequence (Q62857 whole entry): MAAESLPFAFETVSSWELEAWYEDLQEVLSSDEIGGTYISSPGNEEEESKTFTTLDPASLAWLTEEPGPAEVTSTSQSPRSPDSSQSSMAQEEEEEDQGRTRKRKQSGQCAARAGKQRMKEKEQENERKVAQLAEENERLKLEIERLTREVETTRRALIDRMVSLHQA

For the compound `CCc1ccc(-n2nnc(C(=O)Nc3cccc(F)c3)c2C)cc1`, in series [1], the Activity entry is reported as “Non-toxic”. Besides, the inhibition result in series [2], in series [4], in series [5] and in series [6] was “Active” each time. Further, the inhibition result in series [3] was “tde”.
